Experimental data: ChEMBL document CHEMBL1153396, “Carbonic anhydrase inhibitors. Inhibition of the beta-class enzymes from the fungal pathogens Candida albicans and Cryptococcus neoformans with aliphatic and aromatic carboxylates” (Bioorg Med Chem, 2009)

Experiments:
[1] = Inhibition of Cryptococcus neoformans Can2
How it was run: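 Recombinant purified Can2. Stopped-flow CO2 hydration assay read with 0.2 mM phenol red at 557 nm, in TRIS pH 8.3 with 20 mM NaClO4 or Na2SO4 for ionic strength. Initial rates followed over 10–100 s, CO2 1.7–17 mM, uncatalyzed rate subtracted. Enzyme and inhibitor preincubated 15 min at room temperature. Ki from non-linear least squares, mean of at least three determinations.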

Carbonic anhydrase = target: T1, Carbonic anhydrase (Candida albicans (strain SC5314 / ATCC MYA-2876) (Yeast), UniProt Q5AJ71); assay: Inhibition of Candida albicans Nce103
T1 sequence (Q5AJ71 whole entry): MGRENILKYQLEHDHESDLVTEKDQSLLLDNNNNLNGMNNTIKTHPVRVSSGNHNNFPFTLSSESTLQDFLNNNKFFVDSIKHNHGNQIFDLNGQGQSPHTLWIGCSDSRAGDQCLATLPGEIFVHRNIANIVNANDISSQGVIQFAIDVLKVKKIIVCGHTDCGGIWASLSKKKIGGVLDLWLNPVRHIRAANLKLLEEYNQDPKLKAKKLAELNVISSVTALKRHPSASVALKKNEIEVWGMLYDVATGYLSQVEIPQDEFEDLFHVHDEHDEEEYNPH
How it was run: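 Recombinant purified C. albicans Nce103. Stopped-flow CO2 hydration assay with phenol red indicator (0.2 mM) read at 557 nm. Tris buffer pH 8.3 with 20 mM Na2SO4 or NaClO4 for ionic strength. CO2 1.7–17 mM. Initial rates over 10–100 s, uncatalyzed rate subtracted. Enzyme and inhibitor preincubated 15 min at room temperature. Ki by non-linear least squares from three assays.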

Carbonic anhydrase 2 = Carbonic anhydrase 2 (Homo sapiens, UniProt P00918); assay: Inhibition of human carbonic anhydrase2

SMILES | Ki [1] [µM] | Ki (Carbonic anhydrase) [µM] | Ki (Carbonic anhydrase 2) [µM]
O=C(O)c1c(F)c(F)cc(F)c1F | 49.1 | 61.6 | –
O=C([O-])C[C@H](O)C(=O)[O-].[Na+].[Na+] | 899 | 87.7 | 1870
C[C@H](O)C(=O)[O-].[Na+] | 953 | 46.8 | 3220
O=C([O-])CC(=O)[O-].[Na+].[Na+] [DISODIUM MALONATE] | 793 | 26.3 | –
CC(=O)C(=O)O [PYRUVATE SODIUM] | 787 | 106 | –
CC(=O)[O-].[Na+] [SODIUM ACETATE] | 7.3 | 36 | –
O=C([O-])c1ccccc1.[Na+] [SODIUM BENZOATE] | 1270 | 24.4 | –
CCCC(=O)[O-].[Na+] [SODIUM BUTYRATE] | 225 | 26.9 | 1030
O=C([O-])CC(O)(CC(=O)[O-])C(=O)[O-].[Na+].[Na+].[Na+] [SODIUM CITRATE] | 88.6 | 39.1 | –
O=C[O-].[Na+] [SODIUM FORMATE] | 53.5 | 35.1 | –
O=C([O-])/C=C\C(=O)[O-].[Na+].[Na+] [SODIUM MALEATE] | 8.7 | 8.6 | 989
O=C([O-])C(=O)[O-].[Na+].[Na+] [SODIUM OXALATE] | 67.7 | 37.7 | –
CCC(=O)[O-].[Na+] [SODIUM PROPIONATE] | 404 | 51.5 | 960
CCCCC(=O)[O-].[Na+] [SODIUM VALERATE] | 42.8 | 94 | 257
